We go through two compounds from ChEMBL document CHEMBL1799973, “Design, synthesis, and cytotoxic evaluation of acyl derivatives of 3-aminonaphtho[2,3-b]thiophene-4,9-dione, a quinone-based system” (J Med Chem, 2011).

Data set [1] is filed under the species Homo sapiens. Briefly: Inhibition of human topoisomerase 2-mediated relaxation of supercoiled pBR322 DNA relaxation at 10 uM after 6 mins by agarose gel electrophoresis. The procedure, abridged: (§1)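 Compound at 5 or 10 μM. Run 6 min at 37 °C and stopped with EDTA/SDS/glycerol dye. Products run on 1% agarose in 0.5× TBE at 4 V/cm for 1 h, stained with ethidium bromide, bands quantified.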

The species named for data set [2] is Homo sapiens. Briefly: Inhibition of human topoisomerase 2-mediated relaxation of supercoiled pBR322 DNA relaxation at 0.04 to 0.92 uM after 6 mins by agarose gel electrophoresis.
The nature of data set [3]: Antitumor activity against human MDA231 cells after 24 to 48 hrs by MTT assay. The settings on record: MDA-MB-231. The data set is classed as functional, cell-based. The procedure, abridged:
(§2)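 MTT read-out. Cells grown at 37 °C in DMEM with 10 mM glucose, 10% fetal calf serum, penicillin/streptomycin and 2 mmol/L glutamine. Seeded at 10^5 cells per well and left 24 h to attach, then compound added over a range of concentrations and cells grown 24 or 48 h. MTT at 1 mg/mL for 2 h at 37 °C in the dark, formazan dissolved in DMSO, OD read at 550 nm. Values are % of vehicle control (0.5% DMSO); IC50 by linear and polynomial regression; triplicate.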

For a further data set, the system named is SNB-19. Briefly: Antitumor activity against human SNB19 cells after 24 to 48 hrs by MTT assay. The data set is classed as functional, cell-based. The procedure, abridged:
as §2

Another data set has as its system H9c2. Description: Cardiotoxicity in rat H9c2 cells at 1 uM measured up to 120 hrs by MTT assay. The data set is classed as toxicity, cell-based. The settings on record: h9c2, 120 h. The procedure, abridged: (§3)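 Rat H9C2 cardiomyoblasts, passages 4–10, grown at 37 °C in DMEM with FBS, glutamine and penicillin/streptomycin. Plated at 2000 cells/well in quadruplicate and given compound at 1 μM for the indicated times. MTT reagent added for 2 h in the incubator, then absorbance read at 570 nm. Data are mean ± SD.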

Another data set has as its system SW-620. Briefly: Antitumor activity against human SW620 cells after 24 to 48 hrs by MTT assay. Format: functional, cell-based. The procedure, abridged: as §2
Another data set relates to SK-MEL-28. Briefly: Antitumor activity against human SK-MEL-28 cells after 24 to 48 hrs by MTT assay. The data set is classed as functional, cell-based. The procedure, abridged: as §2
A further data set has as its system HT-29. Briefly: Antitumor activity against human HT-29 cells after 24 to 48 hrs by MTT assay. The data set is classed as functional, cell-based. The procedure, abridged: as §2
The species named for data set [4] is Homo sapiens. Description: Inhibition of human topoisomerase 2-mediated relaxation of supercoiled pBR322 DNA relaxation at 5 uM after 6 mins by agarose gel electrophoresis. The procedure, abridged: as §1
The subject of data set [5] is Caco-2. Briefly: Antitumor activity against human undifferentiated Caco2 cells after 24 to 48 hrs by MTT assay. The data set is classed as functional, cell-based. The procedure, abridged:
as §2

Another data set deals with SF-295. Description: Antitumor activity against human SF295 cells after 24 to 48 hrs by MTT assay. Format: functional, cell-based. The procedure, abridged: as §2
The subject of another data set is COLO 205. Briefly: Antitumor activity against human COLO205 cells after 24 to 48 hrs by MTT assay. The data set is classed as functional, cell-based. The procedure, abridged: as §2
The subject of data set [6] is Caco-2. Description: Antitumor activity against human differentiated Caco2 cells after 24 to 48 hrs by MTT assay. Format: cell-based. The procedure, abridged: as §2
The next data set relates to U-937. Description: Antitumor activity against human U937 cells after 24 to 48 hrs by MTT assay. Format: functional, cell-based. The procedure, abridged:
as §2

The subject of data set [7] is Nucleic Acid. Description: Binding affinity to DNA assessed as binding mode index by measuring aliphatic signals by DF-STD spectrophotometric analysis. Format: nucleic-acid assay. The procedure, abridged: (§4)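 DF-STD NMR on poly(dG-dC)·poly(dG-dC) in H2O/D2O 9:1 with 100 mM phosphate-buffered saline, pH 7.1. Ligand 1.0 mM; DNA 50 μM as phosphate (20:1 ligand excess). Saturation is centred on the aromatic or low-field aliphatic region for 2 s, with a reference off-resonance at δ −16 ppm and 512 scans. The binding mode index is the relative response of ligand protons to base versus sugar/backbone saturation.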

The nature of data set [8]: Cardiotoxicity in rat H9c2 cells assessed as cell viability at 1 uM up to 120 hrs by MTT assay. Format: toxicity, cell-based. The settings on record: read-out: Activity. The procedure, abridged: as §3
Data set [9] has as its system Caco-2. Description: Increase in Hsp27 protein expression in human Caco2 cells at 5 uM after 48 hrs by Western blot analysis. The data set is classed as functional, cell-based. The procedure, abridged:
(§5)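 Caco-2 cells treated for 48 h (1 or 5 μM for Hsp27; 1 μM for cyclin A). Lysed in ice-cold 50 mM Tris, 150 mM NaCl, 10 mM EDTA, 1% Triton with protease inhibitors. Equal protein run on 8–12% SDS-PAGE and transferred to nitrocellulose. Primary antibody overnight in TBS/Tween/1% milk, then HRP secondary; bands detected by ECL.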

Data set [10] in a line: Antitumor activity against human IGROV cells after 24 to 48 hrs by MTT assay. Format: functional, cell-based. The procedure, abridged:
(§6)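 MTT read-out. Cells grown at 37 °C in DMEM with 10 mM glucose, 10% fetal calf serum, penicillin/streptomycin and 2 mmol/L glutamine. Seeded at 10^5 cells per well and left 24 h to attach, then compound added over a range of concentrations and cells grown 24 or 48 h. MTT at 1 mg/mL for 2 h at 37 °C in the dark, formazan dissolved in DMSO, OD read at 550 nm.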

Another data set relates to MDA-MB-435. Briefly: Antitumor activity against human MDA-MB-435 cells after 24 to 48 hrs by MTT assay. The data set is classed as functional, cell-based. The procedure, abridged: as §6
Data set [11] is filed under the species Homo sapiens. Description: Inhibition of human topoisomerase 2-mediated relaxation of supercoiled pBR322 DNA relaxation after 6 mins by agarose gel electrophoresis.
The test system of data set [12] is Caco-2. Description: Selectivity index, ratio IC50 for undifferentiated human Caco2 cells to IC50 for differentiated human Caco2 cells. Format: functional. The procedure, abridged:
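Ratio of MTT IC50 in undifferentiated to differentiated Caco-2 cells. MTT conditions: 24 or 48 h exposure, formazan dissolved in DMSO, read at 550 nm, IC50 by regression, triplicate.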

In data set [13] the test system is MCF7. Briefly: Cytotoxicity against human MCF7 cells. Format: functional, cell-based. The procedure, abridged:
as §2

For data set [14], the system named is Caco-2. Description: […] of cell differentiation in human Caco2 cells assessed as increase in ALP activity at 10 uM after 48 hrs. Format: functional. Also noted: scale not given: the % may be the effect or the level left. The procedure, abridged:
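Caco-2 cells cultured 48 h with 0, 1, 5 or 10 μM compound. Attached and floating cells washed and lysed in 0.25% sodium deoxycholate. ALP activity measured with a diagnostic ALP reagent and protein by Bradford microassay. Activity expressed as units per mg protein, as a differentiation marker.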

For data set [15], the system named is Caco-2. Briefly: Induction of cyclin A expression in human Caco2 cells at 1 uM after 48 hrs by Western blot analysis. Format: functional. The procedure, abridged:
as §5

In data set [16] the test system is Caco-2. Description: Increase in Hsp27 protein expression in human Caco2 cells at 1 uM after 48 hrs by Western blot analysis. The data set is classed as functional, cell-based. The procedure, abridged:
as §5

The test system of data set [17] is Caco-2. Description: Cell cycle arrest in human Caco2 cells assessed as accumulation at S phase at 1 uM after 48 hrs by propidium iodide staining based flow cytometric analysis (reference value: 36%). The data set is classed as functional.
Data set [18] deals with MCF7. Briefly: Drug uptake in human MCF7 cells assessed as nuclear localization at 50 nM after 30 mins by confocal microscopic analysis. Format: ADME, cell-based. The settings on record: mcf7, 0.5 h, 0.05 µM. The procedure, abridged:
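Imaging in MCF-7 cells by confocal microscopy with 50 nM labeled compound. Cells fixed in paraformaldehyde for 30 min at 4 °C, permeabilized with Triton X-100 for 30 min at 4 °C, and nuclei stained with Hoechst 33342. Images taken with a 63× oil objective.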

In data set [19] the test system is Caco-2. Description: Cell cycle arrest in human Caco2 cells assessed as accumulation at G1 phase at 1 uM after 48 hrs by propidium iodide staining based flow cytometric analysis (reference value: 42%). Format: functional.
The test system of data set [20] is Nucleic Acid. Description: Binding affinity to poly(dG-dC).poly(dG-dC) DNA assessed as compound/DNA complex formation at 1 mM by STD NMR spectrophotometric analysis. Format: nucleic-acid assay. The procedure, abridged: (§7)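 Ligand at 1.0 mM with poly(dG-dC)·poly(dG-dC) at 50 μM (as phosphate groups), a 20:1 ligand excess, in H2O/D2O 9:1 with 100 mM phosphate-buffered saline, pH 7.1. Water suppressed by DPFGSE. STD effects taken relative to a reference spectrum with off-resonance saturation at δ −16 ppm, 2 s saturation, typically 512 scans. WaterLOGSY spectra recorded with and without DNA.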

The test system of data set [21] is Caco-2. Description: Cell cycle arrest in human Caco2 cells assessed as accumulation at G2/M phase at 1 uM after 48 hrs by propidium iodide staining based flow cytometric analysis (reference value: 21%). The data set is classed as functional.
Data set [22] deals with Nucleic Acid. Description: Binding affinity to poly(dG-dC).poly(dG-dC) DNA assessed as compound/DNA complex formation at 1 mM by WaterLOGSY NMR spectrophotometric analysis. Format: nucleic-acid assay. The procedure, abridged:
as §7

Data set [23] deals with Nucleic Acid. Description: Binding affinity to DNA assessed as binding mode index by measuring aromatic signals by DF-STD spectrophotometric analysis. Format: nucleic-acid assay. The procedure, abridged:
as §4

The source made the active and inactive calls. The calls are words filed in the database; no cut-off is given here.

Turning to `COc1cccc2c1C(=O)c1c(O)c3c(c(O)c1C2=O)C[C@@](O)(C(=O)CO)C[C@@H]3O[C@H]1C[C@H](N)[C@H](O)[C@H](C)O1` [DOXORUBICIN], the inhibition entry in the data set listed under Homo sapiens [1], in the data set listed under Homo sapiens [2] and in the data set listed under Homo sapiens [4] was “Active” throughout. In addition, the IC50 in data set [3] was 1130 nM; in the data set on SNB-19, 800 nM; in the data set on SW-620 it was 120 nM; in the data set on SK-MEL-28, 600 nM; with HT-29, 1100 nM; in the data set with Caco-2 [5], 6700 nM. The IC50 was 4400 nM in the data set on SF-295, 1500 nM with COLO 205, 600 nM with Caco-2 [6] and 930 nM with U-937. The Activity entry in the data set with H9c2 is reported as “Toxic”.
On to `CCN(CC)CCC(=O)Nc1csc2c1C(=O)c1ccccc1C2=O.Cl`, for which the Activity with Nucleic Acid [7] is 0.86; in the data set on Caco-2 [14], greater than 180%; in the data set on Caco-2 [17], 41%; in the data set on Caco-2 [19], 29%; in the data set on Caco-2 [21], 28%; in the data set on Nucleic Acid [23] it was 1.35. The viability at 120 h, 1 µM in data set [8] is 74%. The IC50 was 2500 nM in [3]; 2500 nM in data set [10]; 500 nM with MDA-MB-435; 700 nM in the data set on SNB-19; 1500 nM in the data set with SW-620; 500 nM in the data set on MCF7 [13]. The IC50 with SK-MEL-28 amounted to 600 nM; in the data set on HT-29, 800 nM; in the data set on Caco-2 [5] it was 1000 nM; with SF-295, 600 nM; in the data set on COLO 205, 900 nM; in the data set with Caco-2 [6] it was 4100 nM. This compound also showed a 50% inhibitory concentration (IC50) in the data set on U-937 of 1100 nM. The result with Caco-2 [9] and in the data set with Caco-2 [15] was inactive. The inhibition result in the data set listed under Homo sapiens [11] is “Dose-dependent effect”. For the same compound, the “Ratio IC50” value in the data set with Caco-2 [12] is reported as 0.25. For the same compound, the result in the data set on Caco-2 [16], with Nucleic Acid [20] and in the data set on Nucleic Acid [22] was Active. In addition, the Drug uptake result with MCF7 [18] is listed as “Active”.
